Measurements: ChEMBL document CHEMBL1140488, “Influence of 6 or 8-substitution on the antiviral activity of 3-phenethylthiomethylimidazo[1,2-a]pyridine against human cytomegalovirus (HCMV) and varicella-zoster virus (VZV)” (Bioorg Med Chem, 2007)
≈ marks a conversion by molar mass, not a printed value.

Columns and labels:
[1] = Cytotoxicity against HEL cells assessed as alteration in cell morphology after 3 days; type: cell-based; settings: human
In short: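 HEL cell cultures exposed to compound were inspected by microscope for altered morphology. MCC is the minimum concentration causing a microscopically detectable alteration of cell morphology.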

Human betaherpesvirus 5 [2] = experiment: Antiviral activity against HCMV Davis in HEL cells assessed as reduction of virus plaque formation after 5 days; type: functional, organism-based; settings: Human betaherpesvirus 5, Davis, 120 h
In short: (§1)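 Confluent human embryonic lung (HEL) cell monolayers in microtiter plates were inoculated with 100 PFU of HCMV (AD169 or Davis) and left 2 h for adsorption. Residual virus was then removed and compound was added at varying concentrations. Viral cytopathicity was read once it reached completion in untreated infected controls.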

Human alphaherpesvirus 3 [3] = experiment: Antiviral activity against TK+ VZV OKA in HEL cells assessed as reduction of virus plaque formation; type: functional, organism-based; settings: Human alphaherpesvirus 3, OKA
Human alphaherpesvirus 3 [4] = experiment: Antiviral activity against TK- VZV 07/1 in HEL cells assessed as reduction of virus plaque formation; type: functional, organism-based; settings: Human alphaherpesvirus 3, 07/1, HEL
[5] = Cytotoxicity against HEL cells assessed as reduction of cell growth after 3 days; type: cell-based; settings: human
In short: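 HEL cell suspensions were added to wells holding serial concentrations of compound and incubated 3 days at 37 °C in humidified CO2. Viable cells were then counted with a Coulter Counter. CC50 is the concentration reducing viable cell number by 50%.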

Human betaherpesvirus 5 [6] = experiment: Antiviral activity against HCMV AD169 in HEL cells assessed as reduction of virus plaque formation after 5 days; type: functional, organism-based; settings: Human betaherpesvirus 5, AD169, HEL, 120 h
In short: as §1, with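 “controls. EC50 is the concentration inhibiting cytopathicity by 50%.” for “controls.”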

SMILES	EC50 (Human betaherpesvirus 5 [2]) [µg/mL]	EC50 (Human alphaherpesvirus 3 [3]) [µg/mL]	EC50 (Human alphaherpesvirus 3 [4]) [µg/mL]	EC50 (Human betaherpesvirus 5 [6]) [µg/mL]	MCC at 72 h [1] [µg/mL]	CC50 at 72 h [5] [µg/mL]
c1ccc(CCSCc2cnc3ccc(-c4ccccc4)cn23)cc1	> 0.8	0.74 (≈ 2.15 µM)	> 0.8	> 0.8	4	9.9 (≈ 28.7 µM)
Cc1cc(-c2ccccc2O)cn2c(CSCCc3ccccc3)cnc12	> 100	> 20	> 20	> 100	100	> 50
Cc1cc(-c2ccsc2)cn2c(CSCCc3ccccc3)cnc12	1.8 (≈ 4.94 µM)	1.7 (≈ 4.66 µM)	1.8 (≈ 4.94 µM)	> 0.8	≥ 4	> 50
Cc1cc(-c2cccs2)cn2c(CSCCc3ccccc3)cnc12	2.2 (≈ 6.04 µM)	4 (≈ 11 µM)	> 4	2.2 (≈ 6.04 µM)	20	32 (≈ 87.8 µM)
Cc1cc(-c2ccc(C#N)cc2)cn2c(CSCCc3ccccc3)cnc12	2.5 (≈ 6.52 µM)	2.2 (≈ 5.74 µM)	2 (≈ 5.21 µM)	1.8 (≈ 4.69 µM)	≥ 20	10.6 (≈ 27.6 µM)
Nc1nc2c(ncn2COCCO)c(=O)[nH]1 [ACYCLOVIR]					> 400	> 200
Cc1cc(-c2cccc(O)c2)cn2c(CSCCc3ccccc3)cnc12	2.2 (≈ 5.87 µM)	2.4 (≈ 6.41 µM)	3.7 (≈ 9.88 µM)	2.2 (≈ 5.87 µM)	20	50 (≈ 134 µM)
Cc1cc(-c2ccc(O)cc2)cn2c(CSCCc3ccccc3)cnc12	> 100	> 20	> 100	> 100	≥ 100	> 50
Cc1cc(-c2ccccc2)cn2c(CSCCc3ccccc3)cnc12	2.2 (≈ 6.14 µM)	3.6 (≈ 10 µM)	> 4	2 (≈ 5.58 µM)	20	31 (≈ 86.5 µM)
Cc1cc(-c2cccc([N+](=O)[O-])c2)cn2c(CSCCc3ccccc3)cnc12	4 (≈ 9.91 µM)	5.6 (≈ 13.9 µM)	8.3 (≈ 20.6 µM)	7.6 (≈ 18.8 µM)	≥ 100	43 (≈ 107 µM)
Nc1ccn(C[C@@H](CO)OCP(=O)(O)O)c(=O)n1.O.O [CIDOFOVIR]	0.12			0.1	≥ 100	47
Cc1cc(I)c2ncc(CSCCc3ccccc3)n2c1	1.8 (≈ 4.41 µM)	2.6 (≈ 6.37 µM)	2.6 (≈ 6.37 µM)	> 0.8	≥ 4	> 50
Cc1cc(-c2cccc(C#N)c2)cn2c(CSCCc3ccccc3)cnc12	2.5 (≈ 6.52 µM)	> 100	81 (≈ 211 µM)	2.2 (≈ 5.74 µM)	> 100	> 50
Cc1cc(I)cn2c(CSCCc3ccccc3)cnc12	0.12 (≈ 0.294 µM)	0.68 (≈ 1.67 µM)	0.43 (≈ 1.05 µM)	> 0.16	≥ 0.8	> 50
O=c1[nH]c(=O)n([C@H]2C[C@H](O)[C@@H](CO)O2)cc1/C=C/Br [BRIVUDINE]		0.0038 (≈ 0.0114 µM)	362 (≈ 1090 µM)		> 400	
Cc1cc(Br)cn2c(CSCCc3ccccc3)cnc12	0.13 (≈ 0.36 µM)	0.48 (≈ 1.33 µM)	1.1 (≈ 3.04 µM)	0.32 (≈ 0.886 µM)	≥ 2	28 (≈ 77.5 µM)
Nc1nc2c(ncn2COC(CO)CO)c(=O)[nH]1 [GANCICLOVIR]				0.51 (≈ 2 µM)	100	146 (≈ 572 µM)

Second part, led by results:

EC50 (Human betaherpesvirus 5 [2]) [µg/mL]	EC50 (Human alphaherpesvirus 3 [3]) [µg/mL]	EC50 (Human alphaherpesvirus 3 [4]) [µg/mL]	EC50 (Human betaherpesvirus 5 [6]) [µg/mL]	SMILES	MCC at 72 h [1] [µg/mL]	CC50 at 72 h [5] [µg/mL]
> 100	> 20	> 20	> 100	Cc1cc(-c2cccc([N+](=O)[O-])c2)c2ncc(CSCCc3ccccc3)n2c1	100	47 (≈ 116 µM)
> 4	1.6 (≈ 4.27 µM)	2.9 (≈ 7.74 µM)	> 4	Cc1cc(-c2cccc(O)c2)c2ncc(CSCCc3ccccc3)n2c1	20	11.4 (≈ 30.4 µM)
> 4	> 4	> 4	> 4	Cc1cc(-c2ccccc2)c2ncc(CSCCc3ccccc3)n2c1	20	33 (≈ 92 µM)
10.9 (≈ 28.1 µM)	8.3 (≈ 21.4 µM)	10.3 (≈ 26.5 µM)	10.9 (≈ 28.1 µM)	COc1cccc(-c2cc(C)cn3c(CSCCc4ccccc4)cnc23)c1	100	> 50
2.5 (≈ 6.43 µM)	> 4	> 4	2.2 (≈ 5.66 µM)	COc1cccc(-c2cc(C)c3ncc(CSCCc4ccccc4)n3c2)c1	20	36 (≈ 92.7 µM)
2.2 (≈ 5.87 µM)	1.7 (≈ 4.54 µM)	2.7 (≈ 7.21 µM)	2.2 (≈ 5.87 µM)	Cc1cc(-c2ccc(O)cc2)c2ncc(CSCCc3ccccc3)n2c1	20	13.7 (≈ 36.6 µM)
2.2 (≈ 5.66 µM)	2 (≈ 5.15 µM)	3.1 (≈ 7.98 µM)	2.2 (≈ 5.66 µM)	COc1ccc(-c2cc(C)cn3c(CSCCc4ccccc4)cnc23)cc1	20	19.6 (≈ 50.4 µM)
2.5 (≈ 6.86 µM)	8.9 (≈ 24.4 µM)	8.6 (≈ 23.6 µM)	2.5 (≈ 6.86 µM)	Cc1cc(-c2ccsc2)c2ncc(CSCCc3ccccc3)n2c1	100	> 50
2.2 (≈ 5.84 µM)	> 4	> 4	2.2 (≈ 5.84 µM)	Cc1cc(-c2cccc(F)c2)c2ncc(CSCCc3ccccc3)n2c1	20	35 (≈ 93 µM)
2.2 (≈ 5.66 µM)	2.4 (≈ 6.18 µM)	> 4	3.1 (≈ 7.98 µM)	COc1ccc(-c2cc(C)c3ncc(CSCCc4ccccc4)n3c2)cc1	20	25.8 (≈ 66.4 µM)
2.2 (≈ 6.04 µM)	7.8 (≈ 21.4 µM)	4 (≈ 11 µM)	2.5 (≈ 6.86 µM)	Cc1cc(-c2cccs2)c2ncc(CSCCc3ccccc3)n2c1	100	> 50
